Measured values as given in ChEMBL document CHEMBL4513216, “Probing the Open Global Health Chemical Diversity Library for Multistage-Active Starting Points for Next-Generation Antimalarials” (ACS Infect Dis, 2020).

Assay: Toxicity liver stage against HepG2, at 10uM
Assay type: cell-based
Design: test concentration 10 uM, cell line HepG2-A16-CD81EGFP
Details: human, HepG2-A16-CD81EGFP cells; read-out: INHIBITION
Procedure, shortened: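 Uninfected HepG2-A16-CD81EGFP cells, 3 × 10^3 per well, 1536-well, plated on prespotted compound at 10 μM final, parasite-free screening media added to match infected plates; puromycin 10 μM positive, DMSO 0.5% negative; run in parallel with 48 h PbLuc assay at 37 °C, 5% CO2; viability by CellTiter-Glo luminescence, normalized to controls.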

Row | SMILES | cytotoxicity at 10 µM [%]
1 | Cc1c(NC(=O)C(C)N(C)C)c(=O)n(-c2ccccc2)n1C (configuration not stated) | 1.11
2 | COCCN(CCOC)C(=O)c1cn(C(C)(C)C)c2ncccc12 | -1.14
3 | CC(C)NC(=O)Nc1ccc2c(c1)ncn2CC(=O)NCCN(C)C | -8.15
4 | COCC(=O)Nc1ccc2c(c1)CN(C(=O)c1ccco1)CC2 | 7.58
5 | Cn1cc(C(=O)OC2CN(c3nc4c(C(F)(F)F)cccc4s3)C2)nn1 | -11.8
6 | CC(=O)N1CCC2(CC1)[C@@H]1CN(Cc3cccnc3)C[C@@H]1C(=O)N2C | 4.73
7 | CC(C)N(C)[C@@H]1CCN(Cc2ccoc2)[C@H]1Cc1ccccc1 | -2.57
8 | COCCN1Cc2ccccc2C2(CCN(C(=O)c3ccco3)CC2)C1 | 5.85
9 | COCC1CN(C(=O)c2cccc(C)n2)Cc2ncnn2C1 (configuration not stated) | 3.84
10 | Cc1nnc(N2CCCC3(CN(Cc4nccn4C)CCO3)C2)o1 (configuration not stated) | -6.83
11 | COC(=O)c1ccc(C2CC(=O)Oc3cc(C)[nH]c(=O)c32)cc1 (configuration not stated) | -3.86
12 | O=S(=O)(Cc1ccccc1)NCC1CCN(c2cnccn2)CC1 | 14.4
13 | CC(=O)N1CCC(Oc2ccc(C#N)cn2)CC1 | -17.3
14 | CCn1cc(CN(C)S(=O)(=O)c2ccc(NC(C)=O)cc2)cn1 | 9.22
15 | Cc1nn(C)c2c(NCCCn3cccn3)ncnc12 | -0.472
16 | Cc1ccnn1CCC(=O)N1CCCC[C@@]2(C)[C@@H]1CCC(=O)N2C | 3.38
17 | CC1CCc2nn(CCNC(=O)Cc3ccccc3F)c(=O)cc2C1 (configuration not stated) | 6.66
18 | COC(=O)[C@@H]1CN(C(=O)c2cscn2)C[C@H]1c1ccc(OC)cc1 | -31.6
19 | COc1cc(C2Nc3cc(Cl)ccc3C3=NCCN32)ccc1O (configuration not stated) | -29.3
20 | O=C(C1CCCO1)N1CCC(O)(Cn2ccc3ccncc32)CC1 (configuration not stated) | -29.9
21 | CS(=O)(=O)c1ccc(-c2nc(C(=O)N3CCCC3)n3ccccc23)cc1 | 6
22 | Cc1ccc2nc(CN(Cc3ccc(C)o3)C(C)C)cc(=O)n2c1 | 5.6
23 | COc1cc(C#N)ccc1OCC(=O)N(C1CC1)C(C)c1ccco1 (configuration not stated) | 1.18

Row | SMILES | cytotoxicity at 10 µM [%]
24 | Cc1ccc(=O)n(Cc2nc(C(C)OCC(C)C)no2)n1 (configuration not stated) | -3.21
25 | OCCCN1CCCC1c1cccc(Br)c1 (configuration not stated) | 5.71
26 | CC(C)Oc1cccc(CC(=O)NC2CCN(CC(N)=O)CC2)c1 | 3.05
27 | CS(=O)(=O)NC(=O)c1ccn(-c2ccc(Cl)c(Cl)c2)n1 | 6.96
28 | Cc1ccc(C)c(OCC(=O)NC2CCN(c3ccccn3)CC2)c1 | -3.42
29 | CN(Cc1noc(C2CC2)n1)C1CCN(CCn2cccn2)C1 (configuration not stated) | -4.32
30 | O=C(NCCSC1CCCC1)c1cc(Cl)ccn1 | -15.5
31 | COCCNc1ccc(CNCc2cnc3nc(C)cc(C)n23)cc1 | -153
32 | CSCCC(=O)N1CCN(CC(O)C(C)(C)C)CC1 (configuration not stated) | -2.06
33 | O=C(C1CCN(c2ncnc3cccc(F)c23)CC1)N1CCCC1 | 3.76
34 | O=C(NCC1(O)CCSC1)c1ccn(-c2ccccc2F)n1 (configuration not stated) | 2.88
35 | Cc1ccc(C(=O)NCC(O)CN2CCCC2=O)c(C)c1 (configuration not stated) | -6.68
36 | O=C1CN(C(=O)c2cc3c(F)cc(Br)cc3[nH]2)CCN1 | 0.0723
37 | O=C(c1ccc(-n2ccnc2)cc1)N1CCN(c2cnccn2)CC1 | -5.63
38 | CN(C)c1ncc(NC(=O)N2CCC(CN3CCCC3)C2)cn1 (configuration not stated) | 3.88
39 | CCNC(=O)CN1CCC(c2cc(OC)cc(OC)c2)C1 (configuration not stated) | -5.66
40 | c1ccc(CCN2CCCC(c3noc(C4CC4)n3)C2)cc1 (configuration not stated) | -3.62
41 | Cc1ccc(C(=O)NCCCNS(C)(=O)=O)cc1C | -1.66
42 | O=C(CCS(=O)(=O)C1CCCC1)N1CCCC1c1ccsc1 (configuration not stated) | 1.06
43 | COc1ccccc1NCC(=O)NCc1cc[nH]n1 | 1.87
44 | CCOc1cccc(COC(=O)c2ccc(Cl)cn2)n1 | -3.44
45 | N#Cc1cnc2ccccc2c1N1CCNCC1 | -1.86
46 | CCC1CN(c2cnn(C)c(=O)c2Cl)CCO1 (configuration not stated) | -1.26

Row | SMILES | cytotoxicity at 10 µM [%]
47 | COc1cccc(C(O)Cn2ncc3ncccc3c2=O)c1 (configuration not stated) | -2.45
48 | CCN(CC)c1ccc(NC(=O)NCC2CCOC2)cn1 (configuration not stated) | 2.14
49 | COc1ccc2c(c1)C(NCCc1ccccn1)CCCO2 (configuration not stated) | -6.03
50 | CCC(NC(=O)NCc1ccoc1C)c1c(C)nn(C)c1C (configuration not stated) | -1.44
51 | N#Cc1cc(S(N)(=O)=O)ccc1NC1CCc2c(F)cccc21 (configuration not stated) | -12.4
52 | Cc1ccc(N(C)CC(O)COCc2ccccc2)c(C)c1 (configuration not stated) | 3.67
53 | CCC1CN(C(=O)COc2ccc(NC(C)=O)cc2)CCO1 (configuration not stated) | -9.4
54 | Cc1nnc2n1CCN(Cc1nc3c(F)cccc3[nH]1)C2 | -2.3
55 | Cc1cc(-n2cncn2)ccc1C(=O)Nc1ccc(N2CCCC2)cn1 | 7.26
56 | O=C(c1ccn(-c2ccccc2Cl)n1)N1CCSCC1 | 15.6
57 | O=C(NCc1nnc2n1CCCC2)N(Cc1ccccc1F)C1CC1 | -9.29
58 | Cc1cnn(CC2CCCN2C(=O)CCCc2nc(C)no2)c1 (configuration not stated) | 2.86
59 | OCCNc1nccc(-c2c[nH]nc2-c2ccco2)n1 | -6.47
60 | COc1ccc(OC)c(-n2cnnc2COC(C)C)c1 | -6.57
61 | CCOc1ncccc1Cn1cc(-c2nccn2C)nn1 | -1.38
62 | Cc1nccc(-c2ccccc2)c1C(=O)N1CCC2(CCCO2)CC1 | 2.34
63 | COc1ccccc1CNC(=O)CN(C)C(C)c1nccs1 (configuration not stated) | 1.81
64 | Cc1ccc(-c2noc([C@H](N)CC(C)C)n2)nn1 | 1.27
65 | CCOc1ccc2[nH]c(=O)c(CN3CCCC(CO)(CO)C3)cc2c1 | 22.3
66 | O=C(CCc1ccncc1)N1CCc2c(ncnc2N2CCOCC2)C1 | -11.5
67 | Cc1nccnc1N1C[C@H](NC(=O)CNS(C)(=O)=O)[C@@H](C2CC2)C1 | -10.3
68 | Cc1cc(C)c(C(=O)N(CCO)Cc2ccccc2F)c(=O)[nH]1 | -0.626
69 | CCc1noc(C2CCCCN2C(=O)c2ccccc2)n1 (configuration not stated) | -2.38

Row | SMILES | cytotoxicity at 10 µM [%]
70 | Cc1nc(N(C)C)nc(NCCc2ccccn2)c1C | 4.59
71 | CCOC(=O)CC(C)NC(=O)c1cn(Cc2ccccc2F)nn1 (configuration not stated) | -4.75
72 | O=C1NCCN(Cc2cccnc2)C1CC(=O)N1CCc2n[nH]cc2C1 (configuration not stated) | -4.05
73 | CCn1ncnc1C(C)NC(=O)C1CCN(C2CCCCC2)CC1 (configuration not stated) | -149
74 | COc1ccc(OCCN2CCOCS2(=O)=O)cc1 | 2.6
75 | COc1ccc2c(c1)OCC(CNC(=O)c1cnc(NC(C)C)nc1)C2 (configuration not stated) | -5.07
76 | CN(CCCOc1ccccc1Cl)C(=O)CN1C(=O)CCNC1=O | -1.97
77 | CCc1cc(N[C@@H]2CC[C@@H](N)C2)n2nc(C)c(C)c2n1 | 2.2
78 | CC(C)[C@@H]1CN(C(=O)CCc2ccc(F)cc2)C[C@H]1C(=O)O | -3.97
79 | COc1ccc(C(=O)N2C[C@@H](C(=O)O)[C@H](c3cccc(F)c3)C2)c(O)c1 | 6.03
80 | COc1ccc2c(c1)OCC(Cc1ccc(CN)cn1)C2 (configuration not stated) | -1.84
81 | CC(=O)NCCCC(=O)N1CCC(Sc2cccc(C)c2)CC1 | 2.06
82 | Cc1cc(C(=O)N2CCC3(CCCN(CC4CC4)C3=O)C2)c(C)n1C (configuration not stated) | -5.5
83 | O=C(c1ccc(C2CCCO2)s1)N1Cc2ccccc2C1 (configuration not stated) | -13.4
84 | Cc1oc(C(=O)O)cc1S(=O)(=O)Nc1cccc(Cl)c1F | -5.99
85 | Cc1nnc(NC(=O)NCc2ccc(N3CCOCC3)nc2)s1 | -6.21
86 | Cc1cc(CN2CCN(C(=O)NCCc3csc(C)n3)CC2)on1 | -2.68
87 | CC1CN(CC(=O)NC(C2CC2)C2CC2)CCN1Cc1nccn1C (configuration not stated) | -6.48
88 | Cc1nnc(C(C)N2CCN(Cc3ccc(C(F)(F)F)cc3)CC2)o1 (configuration not stated) | 8.15
89 | CC(O)CN1CCN(C(=O)c2ccc(N3CCCC3)nn2)CC1 (configuration not stated) | -17.3
90 | CCCc1nc(CN2CCOC(Cn3cccn3)C2)no1 (configuration not stated) | -27.1
91 | Cc1ccc(NC2CCN(C(=O)c3nccc4ccccc34)CC2)nn1 | -13.5
92 | O=C(Cc1csc(-c2ccco2)n1)N1CCN(c2ccccc2O)CC1 | -10.7

Row | SMILES | cytotoxicity at 10 µM [%]
93 | CC1CCN(CCNC(=O)c2ccn(-c3ccc(F)cc3)n2)CC1 | -15.6
94 | O=S(=O)(CCN1CCCC1Cn1cncn1)c1ccccc1 (configuration not stated) | -21
95 | O=C(Cc1cn2ccccc2n1)N1CCCC(n2ccnc2)C1 (configuration not stated) | -22.4
96 | O=C(NCc1csc(Br)c1)c1cnccn1 | -23.3
97 | CCc1n[nH]c(C2CN(C(=O)c3ccc4c(c3)CCCC4)CCO2)n1 (configuration not stated) | -16.1
98 | CNC(=O)NC(=O)CN1CCCC(Cc2ccccc2OC)C1 (configuration not stated) | 4.95
99 | CCOC(CC)C(=O)NCc1cccc(N2CCCCC2=O)c1 (configuration not stated) | 5.12
100 | Cc1ccc2c(c1)C(NC(C)C)CC21CCNCC1 (configuration not stated) | -10.6
101 | c1c(CN2CCCC2)nc2n1CCN(CC1CC1)C2 | -136
102 | COCCN1CCC2(CCC(=O)N2Cc2csc(C)n2)CC1 | 2.22
103 | Cc1nc(CN2C(=O)C[C@H]3[C@H]2CCN3C2CCOC2)cs1 (some centres not stated) | -139
104 | CCN1CC[C@@]2(C(=O)N3CCCC3)CCN(S(C)(=O)=O)CC[C@@H]12 | -0.537
105 | Cc1ccc(N2C[C@H]3CCC[C@@]3(COc3cccnc3)C2)nn1 | 9.43
106 | O=C(NCCO)C1(Cc2ccccc2-c2cccnc2)CCOCC1 | -31.8
107 | CN(C)Cc1nn(C)c2c1CCN(C(=O)c1cnccn1)C2 | -134
108 | CS(=O)(=O)N[C@H]1CCO[C@]2(CCN(CC3CCOCC3)C2)C1 | -122
109 | O=C([C@H]1CC[C@@H]2[C@@H](CCN2Cc2ccsc2)O1)N1CCOCC1 | 1.3
110 | O=C(CCO)N1C[C@@H]2CC[C@H]1CN(C1Cc3ccccc3C1)C2 | -0.608
111 | CN1C[C@H]2CC[C@@H](CC1=O)N2C(=O)c1ccc(-c2ccccc2)[nH]c1=O | 5.91
112 | CCOc1ccc(C2c3c(N)nc(SC)nc3N=C3COC(=O)C32)cc1 (configuration not stated) | 30
